Source: PubChem BioAssay (Sanford-Burnham Center for Chemical Genomics)
hIAP inh = human IAP inhibition; inhibition, % at 10 µM; P09923; actives 0.12% (n = 330,000); purified IAP, CDP-Star luminescence, 30 min; AID 2544;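 active means inhibition reaching a set limit with compound at 10 µM in the primary screen, cut at about 35% in these data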;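 further: plate controls were DMSO wells with enzyme for no effect and no-enzyme buffer wells for full effect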
Target sequence (P09923 whole entry, looked up): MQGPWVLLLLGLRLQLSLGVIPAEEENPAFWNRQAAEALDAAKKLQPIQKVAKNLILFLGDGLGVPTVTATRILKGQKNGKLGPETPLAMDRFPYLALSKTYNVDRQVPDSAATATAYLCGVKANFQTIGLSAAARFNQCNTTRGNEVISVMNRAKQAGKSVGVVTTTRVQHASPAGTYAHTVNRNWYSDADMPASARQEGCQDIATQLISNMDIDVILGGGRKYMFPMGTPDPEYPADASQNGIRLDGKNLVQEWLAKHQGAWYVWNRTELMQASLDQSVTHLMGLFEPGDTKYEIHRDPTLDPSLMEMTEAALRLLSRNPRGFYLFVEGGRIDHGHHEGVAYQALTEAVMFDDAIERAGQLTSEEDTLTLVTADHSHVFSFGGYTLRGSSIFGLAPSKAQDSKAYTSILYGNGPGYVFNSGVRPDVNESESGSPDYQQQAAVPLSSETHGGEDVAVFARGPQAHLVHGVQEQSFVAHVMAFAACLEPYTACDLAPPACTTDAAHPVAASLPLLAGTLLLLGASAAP
mIAP block = blocks mouse intestinal alkaline phosphatase. purified mouse IAP, CDP-Star luminescence, 30 min. inhibition, % at 10 µM. actives 0.2% (n = 330,000). AID 2806;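 active means inhibition of at least 40% at 10 µM in the primary screen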;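 further: plate controls were DMSO with enzyme for no effect and no enzyme wells for full effect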
bIAP inh = blocks bovine intestinal alkaline phosphatase activity; purified bovine IAP, CDP-star luminescence, 30 min; inhibition, % at 20 µM; 190,000 tested, under 10 active; AID 1019;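 active means over 50% inhibition of intestinal alkaline phosphatase at 20 µM in the single-dose screen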
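Assay system: bovine IAP enzyme; medium: DEA buffer 100 mM, pH 9.8, with MgCl2 1.0 mM, ZnCl2 0.02 mM; doses: 20 µM single dose; incubation: enzyme reaction for 30 min at room temperature; detection: CDP-star luminescence signal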
hIAP act = increases human intestinal alkaline phosphatase activity | P09923 | activation factor at 10 µM | AID 2524 | purified human IAP, CDP-Star luminescence, 30 min; stronger effect = higher value; 1 = vehicle-only enzyme, 0 = enzyme-free background | actives 0.16% (n = 330,000);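 active means activation factor of the enzyme at least 2-fold when tested at 20 µM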
mIAP act = mouse IAP activation; actives 0.24% (n = 330,000); activation factor at 10 µM; muIAP, CDP-Star luminescence, 30 min; stronger effect = higher value; 1 = vehicle-only enzyme signal, 0 = enzyme-free wells;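 active means activation factor of at least 2 at 20 µM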
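Assay system: mouse IAP enzyme; Reagent: CDP-Star chemiluminescent phosphatase substrate; Compound: DMSO-dissolved test compounds; Incubation: 30 min, room temperature; Technique: luminescence from enzymatic CDP-Star hydrolysis; Controls: DMSO-only wells and no-enzyme negative control.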
bIAP activator = increases bovine intestinal alkaline phosphatase activity; purified bovine IAP, CDP-star luminescence, 30 min; stronger effect = higher value; fold of DMSO-control signal, blank-subtracted; activation factor at 20 µM; actives 0.17% (n = 200,000); AID 1016;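 active means activation factor of 2 or more at 20 µM, a signal rise over negative controls twice the positive control's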
hIAP act confirm = human IAP activation confirmation; shares compounds with hIAP act; purified IAP, CDP-Star luminescence, 30 min; stronger effect = lower value; activation (%Activity, negative = activation), % at 8.3 µM; actives 10% (n = 880);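 active means at least twofold enzyme activation in any of six single-dose repeats, which the averaged readout prints as negative percent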
Active calls of the source: *; . = not tested or not shown. Most compounds without a hit are left out; they make up all but 0.77% or so of the library.

SMILES	hIAP inh	mIAP block	bIAP inh	hIAP act	mIAP act	bIAP activator	hIAP act confirm
COc1cc(/C=C2\SC(=S)N(NC(=O)c3ccc(O)c(OC)c3)C2=O)ccc1O	45.7*	26.4	.	0.543	0.736	.	-49.6
CCN(CC)C(=O)c1ccc(/C=C/c2c[nH]c3ccccc23)[n+](C)c1	-1.7	10.4	-0.4	1.02	0.896	1	.
CCc1ccc(N/C(N)=N/c2nc(CSc3ncccn3)cc(=O)[nH]2)cc1	-102.8	-0.1	-4.0	2.03*	1	1	-43.9
COc1ccc(OC)c(S(=O)(=O)Nc2c(NC3CCCCC3)c3ccccc3oc2=O)c1	2.4	8.3	.	0.976	0.917	.	.
COc1ccc(NC(=O)CCc2nnc3ccc(NCc4ccco4)nn23)cc1OC	-22.9	-1.5	.	1.23	1.01	.	.
O=C(Nc1ccc(CN2CCCCC2)cc1)Nc1ccccc1Cl	4.3	-59.5	-54.4	0.957	1.59	1.5	.
Cc1ccc(S(C)(=O)=O)cc1C(=O)Nc1ccc(S(=O)(=O)Nc2nccs2)cc1	0.1	-0.1	.	0.999	1	.	.
COc1cccc(/C=N/NC(=O)CNC(=O)/C=C\c2ccccc2)c1O	-141.9	15.9	.	2.42*	0.841	.	-5.0
COc1cccc(C(=O)NCC(=O)NNc2ncnc(N)c2[N+](=O)[O-])c1	-170.7	16.8	-26.0	2.71*	0.832	1.3	7.6
C[C@@H](NC(=O)[C@@H]1Cc2ccccc2CN1C(=O)OC(C)(C)C)C(=O)NCc1ccco1	0.3	2.6	.	0.997	0.974	.	.
Cc1cc(Br)ccc1SCC(=O)OC/C(O)=C(\C#N)c1nc2ccccc2[nH]1	-139.6	12.6	.	2.4*	0.874	.	-67.4*
CC(=O)c1c(C)oc2ccc(NS(=O)(=O)c3ccc(O)c(C(=O)O)c3)cc12	-4.8	13.1	5.6	1.05	0.869	0.9	.
CCOc1ccc(CC(=O)NNC(=S)NCCc2ccccc2)cc1	-105.0	6.3	-15.4	2.05*	0.937	1.2	77.5
COc1ccc(S(=O)(=O)N(C)C)cc1NC(=O)CSc1nncs1	7.8	3.1	1.4	0.922	0.969	1	.
N#Cc1cc2c(nc1SCc1ccccc1)CCCCC2	24.5	-1.1	36.3	0.755	1.01	0.6	.
COc1cc(/C=C\C(=O)NCc2ccc3c(c2)cc(C)n3C)cc(OC)c1OC	12.9	4.1	19.8	0.871	0.959	0.8	.
COc1ccc(/C=C(\C#N)C(=O)Nc2cccc3ncccc23)cc1OC	-15.4	-13.8	.	1.15	1.14	.	.
COc1cccc(N2CCN(C(=O)C3CCC(=O)N(C4CCCCCC4)C3)CC2)c1 (centres undefined)	-18.0	-3.8	.	1.18	1.04	.	.
C/C(=N\N(Cc1ccccc1)c1ccccc1)c1ccncc1	38.9*	15.0	43.2	0.611	0.85	0.6	-62.6
O=C(O)C1OC(Oc2c(-c3ccc(O)c(O)c3)oc3cc(O)cc(O)c3c2=O)C(O)C(O)C1O (centres undefined)	71.4*	39.9	3.5	0.286	0.601	1	32.1
O=C(Nc1ccc(SC(F)(F)F)cc1)c1ccccn1	11.5	4.3	1.9	0.885	0.957	1	.
O=C(CSc1nc(-c2cccs2)cc(C(F)(F)F)n1)NCc1ccccc1	36.6*	0.4	22.8	0.634	0.996	0.8	36.7
CS(=O)(=O)c1ccc(Cl)c(NC(=O)Cc2ccsc2)c1	36.0*	-2.2	.	0.64	1.02	.	5.4
COc1ccc(-c2nc(NC(=O)c3n[nH]c(=O)c4ccccc34)sc2C)cc1	-114.9	3.6	-22.8	2.15*	0.964	1.2	-33.0
Nc1ccccc1-c1nnc(-c2ccc(-c3ccccc3)cc2)o1	-100.2	-9.2	26.8	2*	1.09	0.7	-46.5
SMILES	hIAP inh	mIAP block	bIAP inh	hIAP act	mIAP act	bIAP activator	hIAP act confirm
Cc1ccc(C)c(NC(=O)c2cc(-c3cc(C)ccc3O)n[nH]2)c1	-121.4	-11.6	.	2.21*	1.12	.	-57.6
Cc1ccc(C(=O)Nc2ncc(Cc3ccc(SC(F)F)cc3)s2)cc1	-6.9	-0.2	34.6	1.07	1	0.7	.
O=C(O)CCN1CCc2ccccc2C1c1cccs1 (centres undefined)	-20.7	8.3	6.3	1.21	0.917	0.9	.
CC(=O)Nc1cccc(NC(=O)CSc2nc(=O)n(CCN3CCOCC3)c3c2CCCC3)c1	-4.5	-10.8	.	1.04	1.11	.	.
CC(CN1CCC(n2nccc2NC(=O)CCCc2ccccc2)CC1)c1ccccc1 (centres undefined)	-103.9	-78.9	.	2.04*	1.79	.	-90.9
Cc1onc(-c2ccccc2)c1CNS(=O)(=O)c1ccccc1[N+](=O)[O-]	19.4	0.9	.	0.806	0.991	.	.
Cc1cc(C)n(C(=O)CN2C(=O)CCC2=O)n1	-6.8	-4.1	13.8	1.07	1.04	0.9	.
Cc1nc(S/C(=C\c2ccc(OCc3ccccc3Cl)cc2)C(=O)O)n[nH]1	-112.6	11.3	-10.4	2.13*	0.887	1.1	-48.0
O=c1oc(-c2ccc(O)c(O)c2)cc2cccc(O)c12	13.1	23.1	.	0.869	0.769	.	.
C/C(=N\NC(=S)Nc1c(C)cccc1C)c1ccc(OC(F)F)cc1	-12.0	6.3	-2.3	1.12	0.937	1	.
N#Cc1ccc(CN2CCN(C(=O)CCNS(=O)(=O)c3ccc(F)c(Cl)c3)CC2)cc1	-6.0	0.1	.	1.06	0.999	.	.
Cc1onc(-c2ccccc2)c1CNC(=O)Nc1ccc(F)cc1F	-19.1	-44.1	.	1.19	1.44	.	.
COc1ccc(OC)c(NC(=O)c2cccc(NC(=O)c3ccccc3)c2)c1	5.0	-6.8	.	0.95	1.07	.	.
COc1ccc(N2CCN(C(=O)CSc3nnc4c5cc(C)ccc5n(C)c4n3)CC2)cc1	-160.1	7.3	7.0	2.6*	0.927	0.9	-69.2
COc1cc(NC(=O)CSc2nc(C)c(C)c(C)n2)cc(OC)c1	-18.4	-5.1	0.2	1.18	1.05	1	.
O=C(Nc1cccc(Cl)c1)NC1CCCCC1	-8.9	-92.9	5.6	1.09	1.93	0.9	.
O=c1c(O[C@@H]2O[C@H](CO)C(O)C2O)c(-c2ccc(O)c(O)c2)oc2cc(O)cc(O)c12 (some centres undefined)	59.1*	38.2	.	0.409	0.618	.	4.3
C=C(C)c1cccc(C(C)(C)NC(=O)Nc2ccc(OC)cc2)c1	20.1	-7.5	-0.6	0.799	1.07	1	.
CC(=O)NC(=S)Nc1ccccc1C(=O)Nc1ccccc1	-149.6	20.8	-39.9	2.5*	0.792	1.4	-31.1
CCn1c(C)nc2cc(C(=O)N/N=C/c3cccc(O)c3O)ccc21	-159.7	8.7	-74.2	2.6*	0.913	1.7	-42.9*
